Source: ChEMBL document CHEMBL1152399, “Synthesis and fungicidal activity of 3,5-dichloropyrazin-2(1H)-one derivatives” (2009)
Values after ≈ are worked out from the molar mass of the structure shown.

Experiments:
Assay type in all cases: functional
[1] = test system: Candida albicans; test: Antifungal activity against Candida albicans CAI4
Outline: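 C. albicans CAI4 overnight YPD culture diluted in PBS (~2 × 10⁶ cells/mL) and exposed to a range of compound concentrations in 2% DMSO for 5 h at 37 °C, then CFU counted. Survival is the CFU ratio against the 2% DMSO control. MFC is the lowest concentration giving <0.1% survival.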

[2] = test system: Candida albicans; test: Induction of reactive oxygen species production in Candida albicans assessed as corrected fluorescence value at 100 ug/mL after 3 hrs by fluorescence assay
Outline: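 C. albicans grown overnight in YPD at 37 °C and resuspended in PBS. Cells mixed with a 100 µg/mL compound solution in 10% DMSO (DMSO alone as control) and held 1 h at 37 °C. 2',7'-dichlorofluorescin diacetate then added; fluorescence read after 3 h (ex 485/em 525 nm). A compound-plus-probe blank without cells was subtracted to give the corrected value.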

[3] = test system: Saccharomyces cerevisiae; test: Antifungal activity against AMD1 gene knockout Saccharomyces cerevisiae mutant after 48 hrs by microtiter plate method
Outline: (§1)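 Yeast deletion mutants grown in YPD in microtiter wells for 48 h at 30 °C. For the retest, 5 µL fivefold serial dilutions of stationary-phase cultures were spotted on YPD with or without compound, and growth was compared with BY4741 after 48 h at 30 °C.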

[4] = test system: Saccharomyces cerevisiae; test: Ratio of MIC for wild type Saccharomyces cerevisiae BY4741 to MIC for YKL118W gene knockout Saccharomyces cerevisiae mutant
[5] = test system: Saccharomyces cerevisiae; test: Ratio of MIC for wild type Saccharomyces cerevisiae BY4741 to MIC for REG1 gene knockout Saccharomyces cerevisiae mutant
[6] = test system: Saccharomyces cerevisiae; test: Antifungal activity against CUP5 gene knockout Saccharomyces cerevisiae mutant after 48 hrs by microtiter plate method; outline: as §1
[7] = test system: Saccharomyces cerevisiae; test: Antifungal activity against YKL118W gene knockout Saccharomyces cerevisiae mutant after 48 hrs by microtiter plate method; outline: as §1
[8] = test system: Saccharomyces cerevisiae; test: Ratio of MIC for wild type Saccharomyces cerevisiae BY4741 to MIC for CUP5 gene knockout Saccharomyces cerevisiae mutant
[9] = test system: Candida albicans; test: Antifungal activity against Candida albicans assessed as fungus survival rate at 5 ug/mL in absence of ascorbic acid
Outline: (§2)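 Overnight C. albicans YPD culture diluted in PBS (~2 × 10⁶ cells/mL) and treated with compound in 2% DMSO, with or without 80 mM ascorbic acid, for 5 h at 37 °C. CFU counted, and percentage survival taken against the 2% DMSO control.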

[10] = test system: Saccharomyces cerevisiae; test: Antifungal activity against VMA7 gene knockout Saccharomyces cerevisiae mutant after 48 hrs by microtiter plate method; outline: as §1
[11] = test system: Saccharomyces cerevisiae; test: Ratio of MIC for wild type Saccharomyces cerevisiae BY4741 to MIC for HTL1 gene knockout Saccharomyces cerevisiae mutant
[12] = test system: Saccharomyces cerevisiae; test: Antifungal activity against VPH2 gene knockout Saccharomyces cerevisiae mutant after 48 hrs by microtiter plate method; outline: as §1
[13] = test system: Saccharomyces cerevisiae; test: Ratio of MIC for wild type Saccharomyces cerevisiae BY4741 to MIC for VPH2 gene knockout Saccharomyces cerevisiae mutant
[14] = test system: Saccharomyces cerevisiae; test: Antifungal activity against HTL1 gene knockout Saccharomyces cerevisiae mutant after 48 hrs by microtiter plate method; outline: as §1
[15] = test system: Saccharomyces cerevisiae; test: Ratio of MIC for wild type Saccharomyces cerevisiae BY4741 to MIC for VMA7 gene knockout Saccharomyces cerevisiae mutant
[16] = test system: Saccharomyces cerevisiae; test: Antifungal activity against ADA2 gene knockout Saccharomyces cerevisiae mutant after 48 hrs by microtiter plate method; outline: as §1
[17] = test system: Saccharomyces cerevisiae; test: Ratio of MIC for wild type Saccharomyces cerevisiae BY4741 to MIC for GET2 gene knockout Saccharomyces cerevisiae mutant
[18] = test system: Saccharomyces cerevisiae; test: Ratio of MIC for wild type Saccharomyces cerevisiae BY4741 to MIC for VPS15 gene knockout Saccharomyces cerevisiae mutant
[19] = test system: Candida albicans; test: Antifungal activity against Candida albicans assessed as fungus survival rate at 5 ug/mL in presence of ascorbic acid; outline: as §2
[20] = test system: Saccharomyces cerevisiae; test: Antifungal activity against SPT7 gene knockout Saccharomyces cerevisiae mutant after 48 hrs by microtiter plate method; outline: as §1
[21] = test system: Saccharomyces cerevisiae; test: Ratio of MIC for wild type Saccharomyces cerevisiae BY4741 to MIC for SPT7 gene knockout Saccharomyces cerevisiae mutant
[22] = test system: Saccharomyces cerevisiae; test: Antifungal activity against 3,5-dichloro-6-(chloromethyl)-1-phenylpyrazin-2(1H)-one-resistant Saccharomyces cerevisiae mutant after 48 hrs by microtiter plate method
[23] = test system: Saccharomyces cerevisiae; test: Ratio of MIC for wild type Saccharomyces cerevisiae BY4741 to MIC for ADA2 gene knockout Saccharomyces cerevisiae mutant
[24] = test system: Saccharomyces cerevisiae; test: Ratio of MIC for wild type Saccharomyces cerevisiae BY4741 to MIC for AMD1 gene knockout Saccharomyces cerevisiae mutant
[25] = test system: Saccharomyces cerevisiae; test: Antifungal activity against VPS15 gene knockout Saccharomyces cerevisiae mutant after 48 hrs by microtiter plate method; outline: as §1
[26] = test system: Saccharomyces cerevisiae; test: Antifungal activity against wild type Saccharomyces cerevisiae BY4741 after 48 hrs by microtiter plate method; conditions: BY4741, 48 h; outline: as §1
[27] = test system: Saccharomyces cerevisiae; test: Antifungal activity against GET2 gene knockout Saccharomyces cerevisiae mutant after 48 hrs by microtiter plate method; outline: as §1
[28] = test system: Saccharomyces cerevisiae; test: Ratio of MIC for 3,5-dichloro-6-(chloromethyl)-1-phenylpyrazin-2(1H)-one-resistant Saccharomyces cerevisiae mutant to MIC for wild type Saccharomyces cerevisiae BY4741
[29] = test system: Saccharomyces cerevisiae; test: Antifungal activity against REG1 gene knockout Saccharomyces cerevisiae mutant after 48 hrs by microtiter plate method; outline: as §1

SMILES: Cc1c(Cl)nc(Cl)c(=O)n1-c1ccccc1
- MFC [1]: > 100 µg/mL

SMILES: O=c1c(Cl)nc(Cl)cn1C1CCCCC1
- MFC [1]: > 100 µg/mL
- Activity [2]: >500

SMILES: COc1ccc(Cn2c(C)c(Cl)nc(Cl)c2=O)cc1
- MFC [1]: > 100 µg/mL

SMILES: COc1cccc(-c2c(Cl)nc(Cl)c(=O)n2C)c1
- MFC [1]: > 100 µg/mL
- Activity [2]: >500

SMILES: O=c1c(Cl)nc(Cl)cn1Cc1ccccc1
- MFC [1]: 50 µg/mL (≈ 196 µM)

SMILES: COC(=O)c1ccc(-c2c(Cl)nc(Cl)c(=O)n2-c2ccccc2)cc1
- MFC [1]: > 100 µg/mL

SMILES: O=c1c(-c2ccccc2)nc(Cl)c(CCl)n1-c1ccccc1
- MFC [1]: > 100 µg/mL
- Activity [2]: >500

SMILES: COc1ccc(Cn2c(-c3ccc(OC)cc3)c(Cl)nc(Cl)c2=O)cc1
- MFC [1]: > 100 µg/mL
- Activity [2]: >500

SMILES: O=c1c(Cl)nc(Cl)c(CCl)n1-c1ccccc1
- MIC [3]: 0.5 µg/mL (≈ 1.73 µM)
- Ratio [4]: 5
- Ratio [5]: 5
- MIC [6]: 0.5 µg/mL (≈ 1.73 µM)
- MIC [7]: 0.5 µg/mL (≈ 1.73 µM)
- Ratio [8]: 5
- MFC [1]: 5 µg/mL (≈ 17.3 µM)
- Activity [9]: 0.009%
- MIC [10]: 0.5 µg/mL (≈ 1.73 µM)
- Ratio [11]: 5
- MIC [12]: 0.5 µg/mL (≈ 1.73 µM)
- Ratio [13]: 5
- MIC [14]: 0.5 µg/mL (≈ 1.73 µM)
- Ratio [15]: 5
- MIC [16]: 0.5 µg/mL (≈ 1.73 µM)
- Ratio [17]: 5
- Ratio [18]: 5
- Activity [19]: 64%
- MIC [20]: 0.5 µg/mL (≈ 1.73 µM)
- Ratio [21]: 5
- MIC [22]: 12.5 µg/mL (≈ 43.2 µM)
- Ratio [23]: 5
- Ratio [24]: 5
- MIC [25]: 0.5 µg/mL (≈ 1.73 µM)
- MIC [26]: 2.5 µg/mL (≈ 8.63 µM)
- MIC [27]: 0.5 µg/mL (≈ 1.73 µM)
- Ratio [28]: 5
- MIC [29]: 0.5 µg/mL (≈ 1.73 µM)

SMILES: O=c1c(Cl)nc(Cl)cn1CCc1ccccc1
- MFC [1]: 50 µg/mL (≈ 186 µM)

SMILES: O=c1c(Cl)nc(Cl)cn1-c1ccccc1
- MFC [1]: 10 µg/mL (≈ 41.5 µM)

SMILES: COc1ccc(-c2c(Cl)nc(Cl)c(=O)n2-c2ccccc2)cc1
- MFC [1]: > 100 µg/mL

SMILES: COc1ccc(-n2cc(Cl)nc(Cl)c2=O)cc1
- MFC [1]: 10 µg/mL (≈ 36.9 µM)

SMILES: COc1ccccc1-c1c(Cl)nc(Cl)c(=O)n1-c1ccccc1
- MFC [1]: > 100 µg/mL
- Activity [2]: < 100

SMILES: COCCn1c(-c2ccccc2)c(Cl)nc(Cl)c1=O
- MFC [1]: > 100 µg/mL
- Activity [2]: >500

SMILES: COc1nc(Cl)c(CCl)n(-c2ccccc2)c1=O
- MFC [1]: > 100 µg/mL
- Activity [2]: >500

SMILES: O=c1c(Cl)nc(Cl)c(CBr)n1-c1ccccc1
- MFC [1]: 5 µg/mL (≈ 15 µM)

SMILES: O=c1c(Cl)nc(Cl)cn1CC1CCCCC1
- MFC [1]: 100 µg/mL (≈ 383 µM)

SMILES: COc1ccc(Cn2cc(Cl)nc(Cl)c2=O)cc1
- MFC [1]: 50 µg/mL (≈ 175 µM)

SMILES: Cc1c(Cl)nc(Cl)c(=O)n1Cc1ccccc1
- MFC [1]: > 100 µg/mL
- Activity [2]: >500

SMILES: COc1ccccc1Cn1c(Cc2ccccc2)c(Cl)nc(Cl)c1=O
- MFC [1]: > 100 µg/mL

SMILES: Cc1ccccc1-c1c(Cl)nc(Cl)c(=O)n1-c1ccccc1
- MFC [1]: > 100 µg/mL
- Activity [2]: >500
